T cruzi growth-1: T. cruzi intracellular proliferation inhibitors, primary screen, cell-based, beta-gal Tulahuen parasites, NIH3T3 host, luminescence; inhibition, % at 8.34 µM; actives 5.9% (n = 77,000); T. cruzi beta-gal in NIH3T3, GalScreen luminescence, 90 h; AID 624255, 2012;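 active means mean inhibition above about 93%, with at least 55% of replicates each passing it, limit read from the data, passing the limit was not always enough; inconclusive means only one of those two conditions holds; inactive means neither condition holds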
IDH1 mut inh: inhibitors of IDH1 R132H reductase, primary screen, biochemical, plate reader, single point | actives 0.18% (n = 70,000) | AID 624101, 2012 | Isocitrate dehydrogenase [NADP] cytoplasmic (Homo sapiens), O75874 | inhibition, % at 10 µM | diaphorase/resazurin fluorescence, 60 min; in the data active means inhibition above about 34%; inconclusive means no clear call, values can overlap the other calls; inactive means below about 11%;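 further: 0% = DMSO and 100% = no enzyme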
Target sequence (O75874 whole entry R132H): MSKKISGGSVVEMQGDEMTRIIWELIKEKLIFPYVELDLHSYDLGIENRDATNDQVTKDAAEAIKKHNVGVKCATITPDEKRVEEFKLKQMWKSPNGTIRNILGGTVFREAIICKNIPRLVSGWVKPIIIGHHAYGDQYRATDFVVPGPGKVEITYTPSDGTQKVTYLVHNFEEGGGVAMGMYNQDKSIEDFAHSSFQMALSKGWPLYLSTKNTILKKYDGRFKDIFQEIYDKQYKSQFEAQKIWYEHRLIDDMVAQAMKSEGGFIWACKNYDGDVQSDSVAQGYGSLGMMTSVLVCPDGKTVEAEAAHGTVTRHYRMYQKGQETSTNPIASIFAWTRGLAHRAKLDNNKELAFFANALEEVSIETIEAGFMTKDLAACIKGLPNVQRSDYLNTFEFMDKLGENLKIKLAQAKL
GASC1 inh: inhibitors of GASC-1 (KDM4C) histone demethylase, primary screen, biochemical, single concentration HTS; inhibition, % at 12.5 µM; GST-KDM4C 2-372, H3K9me3 peptide, LANCE TR-FRET; actives 0.15% (n = 96,000); Lysine-specific demethylase 4C (Homo sapiens), Q9H3R0;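 active means mean replicate inhibition above about 25%, with at least 55% of replicates also reaching it, limit read from the data, passing the limit was not always enough; inconclusive means only one of those two conditions met; inactive means neither condition met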
Target sequence (Q9H3R0 2-372 limits assumed): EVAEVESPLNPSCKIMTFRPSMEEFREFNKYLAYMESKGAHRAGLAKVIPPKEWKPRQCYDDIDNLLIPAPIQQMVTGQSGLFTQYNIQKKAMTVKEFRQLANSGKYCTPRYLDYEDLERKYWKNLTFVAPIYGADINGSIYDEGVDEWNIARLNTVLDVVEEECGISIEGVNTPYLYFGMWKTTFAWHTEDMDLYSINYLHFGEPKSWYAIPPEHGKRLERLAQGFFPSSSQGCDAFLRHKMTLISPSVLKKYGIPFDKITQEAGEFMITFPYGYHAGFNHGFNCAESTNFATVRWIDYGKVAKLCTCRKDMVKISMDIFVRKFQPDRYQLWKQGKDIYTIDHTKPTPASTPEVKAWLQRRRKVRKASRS
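Compound: one test concentration per compound; Material: GST-GASC-1 enzyme fragment 2-372; Amount: GASC-1 enzyme at 10 nM final in reaction; Also added: H3K9me3 peptide substrate, Fe(II), 2-oxoglutarate; Technique: LANCE TR-FRET; Times: 30 min demethylation and 1 h detection at room temperature.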
Pf Dd2 growth: P. falciparum Dd2 growth inhibitors, primary screen, SYBR Green fluorescence, single dose replicates | 72 h; hits give low values | activity change, % at 10 µM | actives 2.3% (n = 94,000) | AID 1159554, 2015; in the data active means activity change below about -80%; inconclusive means no clear call, values can overlap the other calls
T cruzi growth-2: T. cruzi intracellular proliferation inhibitors, confirmation, cell-based, NIH3T3 host, beta-gal parasite, luminescence, cherry-pick | shares compounds with T cruzi growth-1 | T. cruzi beta-gal in NIH3T3, GalScreen luminescence, 90 h | inhibition, % at 8.35 µM | actives 72% (n = 5,600);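 active means mean replicate inhibition above about 95% and at least 55% of replicates individually reaching it, limit read from the data; inconclusive means only one of the two criteria is met; inactive means neither criterion is met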
T cruzi growth-3: inhibitors of intracellular T. cruzi replication, confirmation, NIH3T3 host cells, beta-gal parasites, cherry-pick, set 2. shares compounds with T cruzi growth-1. T. cruzi beta-gal in NIH3T3, GalScreen luminescence, 90 h. inhibition, % at 2.09 µM. actives 21% (n = 5,600). AID 651740, 2012;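 active means mean inhibition above about 95%, with at least 55% of replicates also reaching it, limit read from the data; inconclusive means meets just one of the two conditions; inactive means meets neither condition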;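 further: plate controls were neutral control median for no effect and positive control median for full effect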
3T3 cytotox: cytotoxicity in mouse NIH/3T3 fibroblasts, confirmation, cytotoxicity control for T. cruzi proliferation inhibitor project, cell-based, cherry-pick, single point. shares compounds with T cruzi growth-1. NIH/3T3 viability, CellTiter-Glo ATP luminescence, 90 h. cytotoxicity (signal decrease), % at 8.35 µM. actives 14% (n = 5,600);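 active means mean signal decrease across replicates above about 35% based on untreated-well scatter, with enough replicates individually passing, limit read from the data; inconclusive means no rule stated though some were filed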;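 further: 0% = median of neutral control wells and 100% = median of positive control wells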
3T3 cytotox 2: NIH/3T3 fibroblast cytotoxicity, confirmation, cytotoxicity control, cell-based, cherry-pick, single point, set 2; shares compounds with T cruzi growth-1; NIH/3T3 viability, CellTiter-Glo ATP luminescence, 90 h; inhibition, % at 24.9 µM; actives 56% (n = 5,600); AID 651744, 2012;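 active means mean loss of cell viability signal at or above a set limit, and enough replicates individually reaching it; inconclusive means meets only the mean limit or only the replicate share; inactive means meets neither condition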;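 further: 0% = median of neutral control wells and 100% = median of positive control wells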
Active calls of the source: *; ? = inconclusive; · = no result shown; + = active, no number. A selection: hits, their analogues and other compounds. The true share with any hit is near 5.9%.

SMILES	T cruzi growth-1	IDH1 mut inh	GASC1 inh	Pf Dd2 growth	T cruzi growth-2	T cruzi growth-3	3T3 cytotox	3T3 cytotox 2
O=S(=O)(c1ccccc1F)N1CCCCN2[C@H](C1)[C@H](c1ccc(-c3cccnc3)cc1)[C@@H]2CO	100.1*	·	0.1	23.9	97.8*	18.9	16.5	11.5
CO[C@H]1CN(C)C(=O)c2cc(NC(=O)C3CC3)ccc2OC[C@@H](C)N(CC2CCOCC2)C[C@@H]1C	·	0.1	0.6	·	·	·	·	·
CN(C)C(=O)c1cccc(-c2ccc(C3[C@H]4CNC[C@@H]3N4Cc3nccs3)cc2)c1 (some centres not stated)	·	·	0.6	-16.0	·	·	·	·
O=C(CCN1CCCCC1)NCC[C@@H]1CC[C@H](NC(=O)C2CCC2)[C@H](CO)O1	·	-0.5	1.1	-4.3	·	·	·	·
COCC#Cc1cnc2c(c1)C(=O)N([C@@H](C)CO)C[C@H](C)[C@H](CN(C)C(=O)Cc1cccnc1)O2	·	·	4.2	7.5	·	·	·	·
OC[C@@H]1[C@H](c2ccc(C#Cc3ccccc3)cc2)[C@@H]2CN(CC3CCOCC3)CCCCN12	104.4*	·	-0.7	-11.5	106.0*	81.3	31.7	103.2*
COc1ccccc1S(=O)(=O)N(C)C[C@H]1Oc2cc(C#CCC3CCCC3)ccc2S(=O)(=O)N([C@H](C)CO)C[C@@H]1C	·	-2.7	-0.5	-2.9	·	·	·	·
CO[C@H]1CN(C)C(=O)c2cc(NC(=O)c3nc4ccccc4s3)ccc2OC[C@@H](C)N(Cc2ccncc2)C[C@H]1C	94.0	9.9	0.4	·	·	·	·	·
C[C@H](CO)N1C[C@H](C)[C@H](CN(C)Cc2cccc(O)c2)OCc2ccccc2-c2c(n(C)c3ccccc23)C1=O	·	·	·	-9.9	·	·	·	·
C[C@H](CO)N1C[C@H](C)[C@H](CN(C)C)Oc2cc(C#CCC3CCCC3)ccc2S1(=O)=O	17.5	0.5	0.3	-51.1	·	·	·	·
CC(C)CC#Cc1ccc2c(c1)O[C@H](CN(C)Cc1ccccc1)[C@H](C)CN([C@H](C)CO)S2(=O)=O	104.0*	-0.1	0.6	-50.9	87.4	108.8*	16.2	105.1*
C/C=C/c1ccc([C@H]2[C@@H](C#N)N(C(=O)Cc3ccccn3)[C@@H]2CO)cc1	102.8*	·	-1.9	-33.4	98.2*	-0.7	3.2	?
C[C@H](CO)N1C[C@H](C)[C@H](CN(C)C(=O)Cc2ccccc2)OCCCC[C@H](C)Oc2ccc(N(C)C)cc2C1=O	104.2*	-1.2	2.4	-39.0	?	25.3	-10.1	-23.3
C[C@@H](O)C#Cc1ccc([C@@H]2[C@H]3CN(S(=O)(=O)Cc4ccccc4)CCCCN3[C@H]2CO)cc1	47.6	·	-0.4	-4.8	·	·	·	·
O=C(Nc1cc(F)ccc1F)N1CCCCN2[C@H](CO)[C@H](c3ccc(-c4ccccc4)cc3)[C@H]2C1	40.5	·	-0.8	-71.3	·	·	·	·
O=C(C1CC1)N1CC[C@@H]2[C@H]1c1cc(-c3cccc(F)c3)ccc1N[C@@H]2CO	114.7*	·	4.3	-23.3	104.7*	102.6*	4.3	28.0*
COc1cccc(CNC(=O)[C@@H]2[C@@H](CO)[C@@H]3Cn4c(cccc4=O)[C@H]2N3C(=O)C2CCCCC2)c1	95.5*	·	-0.5	·	42.2	25.7	19.6	1.0
C[C@@H]1CN([C@@H](C)CO)C(=O)c2cccc(NC(=O)c3cnccn3)c2O[C@@H]1CN(C)CC1CC1	-32.6	1.9	5.0	-7.9	·	·	·	·
C[C@@H]1CN([C@@H](C)CO)C(=O)c2cc(NS(=O)(=O)c3ccccc3)ccc2O[C@@H](C)CCCCO[C@H]1CN(C)S(=O)(=O)c1ccc(F)cc1	56.8	0.7	-0.8	-21.1	·	·	·	·
C[C@H]1CN([C@@H](C)CO)C(=O)Cc2cc(NS(=O)(=O)c3ccc(F)cc3)ccc2O[C@@H]1CN(C)S(=O)(=O)c1ccccc1	-1.8	-4.7	-0.1	4.9	·	·	·	·
N#Cc1cccc(-c2ccc3c(c2)[C@@H]2[C@@H](CCN2S(=O)(=O)c2ccccc2F)[C@H](CO)N3)c1	107.8*	·	-3.1	23.5	106.3*	87.0	45.7*	92.2*
Cc1ccc(S(=O)(=O)N(C)C[C@@H]2Oc3ncc(C#Cc4ccc(C(F)(F)F)cc4)cc3C(=O)N([C@H](C)CO)C[C@@H]2C)cc1	?	0.3	-3.6	-44.8	89.1	112.0*	33.7	38.8*
CC(C)CC#Cc1ccc2c(c1)O[C@H](CN(C)C(=O)Cc1ccncc1)[C@@H](C)CN([C@@H](C)CO)S2(=O)=O	?	0.4	1.2	-49.8	·	·	·	·
C/C=C/c1ccc2c(c1)O[C@@H](CN(C)C(=O)c1cccc(F)c1)[C@@H](C)CN([C@@H](C)CO)S2(=O)=O	?	-0.7	-1.6	-58.1	86.4	31.5	13.4	?
O=C(c1ccc2c(c1)OCO2)N1CCCCN2[C@@H](CO)[C@@H](c3ccc(-c4ccccc4)cc3)[C@@H]2C1	103.6*	·	0.1	-11.0	99.8*	67.0	?	101.7*
SMILES	T cruzi growth-1	IDH1 mut inh	GASC1 inh	Pf Dd2 growth	T cruzi growth-2	T cruzi growth-3	3T3 cytotox	3T3 cytotox 2
C[C@H](CO)N1C[C@H](C)[C@H](CN(C)S(=O)(=O)c2ccccc2)OCCCC[C@H](C)Oc2ccc(NC(=O)Nc3cccc4ccccc34)cc2C1=O	90.2	3.1	-1.1	-44.6	·	·	·	·
CN(C)C(=O)C[C@H]1CC[C@@H]2[C@H](COc3ccc(NC(=O)NCc4ccccc4)cc3C(=O)N2C)O1	-64.1	·	1.3	-55.1	·	·	·	·
COc1ccc(NC(=O)Nc2ccc3c(c2)CC(=O)N([C@@H](C)CO)C[C@@H](C)[C@@H](CN(C)S(=O)(=O)c2c(C)noc2C)O3)cc1	-19.4	·	-3.0	19.9	·	·	·	·
CCCNC(=O)N(C)C[C@H]1Oc2cc(C#Cc3cccc(F)c3)ccc2S(=O)(=O)N([C@@H](C)CO)C[C@@H]1C	116.2*	3.8	-1.2	-40.4	111.7*	49.3	-4.2	66.3*
O=S(=O)(c1ccccc1)c1nc(-c2cccs2)oc1NCc1ccco1	·	0.4	·	·	·	·	·	·
O=C(NC[C@H]1[C@H](c2ccccc2)[C@@H](CO)N1C(=O)C1CC1)NC1CCCC1	117.1*	·	-0.6	-62.9	62.5	20.2	-1.7	5.1
C[C@H](CO)N1C[C@H](C)[C@@H](CN(C)C(=O)Cc2cccnc2)Oc2cc(-c3cncnc3)ccc2S1(=O)=O	-98.3	4.2	1.6	-2.4	·	·	·	·
C[C@@H]1CN([C@H](C)CO)S(=O)(=O)c2ccc(C#Cc3ccc(F)cc3)cc2O[C@H]1CN(C)C(=O)NC1CCCC1	86.1	8.1	-5.2	4.0	·	·	·	·

Compound activity (PubChem)
